Test results reported in ChEMBL document CHEMBL1148140, “Isolation of streptonigrin and its novel derivative from Micromonospora as inducing agents of p53-dependent cell apoptosis” (J Nat Prod, 2002).
Active and inactive are the calls of the source. No cut-off for these calls is given here.

Columns and labels:
SH-SY5Y [1] = assay: Cytotoxicity against human SH-SY5Y cells overexpressing dominant negative mutant of p53; assay type: functional, cell-based
Procedure, shortened: (§1)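 Viability by MTS tetrazolium reduction. Neuroblastoma SH-SY5Y and SH-SY5Y-5.6 lines (HA-tagged 91-aa mini p53) were seeded the day before at 10⁵ cells/mL in RPMI with hygromycin 0.1 mg/mL. Exposure was 24 h; MTS was added at hour 20 (final 0.04 mg/well) for 4 h at 37 °C. Dose-response was run on reproducible hits.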

SH-SY5Y [2] = assay: Cytotoxicity against human wild type SH-SY5Y cells; assay type: functional, cell-based; procedure, shortened: as §1
SH-SY5Y [3] = assay: Selectivity ratio of IC50 for human SH-SY5Y cells overexpressing dominant negative mutant of p53 to IC50 for human wild type SH-SY5Y cells; assay type: functional
SH-SY5Y [4] = assay: Induction of apoptosis in human SH-SY5Y cells assessed as DNA ladder activity; assay type: functional, cell-based
SH-SY5Y [5] = assay: Induction of apoptosis in human SH-SY5Y cells assessed as nuclear accumulation of p53; assay type: functional, cell-based
SH-SY5Y [6] = assay: Cytotoxicity against human wild type SH-SY5Y cells upto 100 uM; assay type: functional, cell-based; procedure, shortened: as §1
SH-SY5Y [7] = assay: Cytotoxicity against human SH-SY5Y cells overexpressing dominant negative mutant of p53 upto 100 uM; assay type: functional, cell-based; procedure, shortened: as §1

Row | SMILES | IC50 (SH-SY5Y [1]) [µM] | IC50 (SH-SY5Y [2]) [µM] | Ratio IC50 (SH-SY5Y [3]) | Activity (SH-SY5Y [4]) | Activity (SH-SY5Y [5]) | Activity (SH-SY5Y [6]) | Activity (SH-SY5Y [7])
1 | C[C@H]1CNCCN1S(=O)(=O)c1cccc2cnccc12 | 80 | 40 | – | – | – | – | –
2 | COC1=C(N)C(=O)c2nc(-c3nc(C(=O)O)c(C)c(-c4ccc(OC)c(OC)c4O)c3N)ccc2C1=O [STREPTONIGRIN] | 4.6 | 0.05 | 92 | Active | Active | – | –
3 | COC1=C(NC(C)C(C)=O)C(=O)c2nc(-c3nc(C(=O)O)c(C)c(-c4ccc(OC)c(OC)c4O)c3N)ccc2C1=O (stereo not drawn) | 75 | 0.9 | – | – | – | – | –
4 | CC(C)/C=c1\c(=O)[nH]/c(=C\c2ccccc2)c(=O)n1C | – | – | – | – | – | inactive | inactive
5 | CC(C)/C=c1\[nH]c(=O)/c(=C/c2ccccc2)[nH]c1=O | – | – | – | – | – | inactive | inactive
